The source of these data is ChEMBL document CHEMBL1151705, “Novel azalides derived from 16-membered macrolides. Part II: Isolation of the linear 9-formylcarboxylic acid and its sequential macrocyclization with an amino alcohol or an azidoamine” (2008).

Converted amounts (≈) assume the structure as drawn.

Assay type in all cases: functional
Assay [1] relates to Streptococcus pneumoniae. Put plainly: Antimicrobial activity against Streptococcus pneumoniae 8 expressing inducible ermB after 20 hrs by agar dilution method. The note with it: Streptococcus pneumoniae, 20 h; read-out: MIC. In a few lines: (§1)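 Streptococci, H. influenzae and M. catarrhalis were precultured on blood agar plates. Suspensions of about 10⁶ CFU/ml were inoculated onto sensitivity disk agar supplemented with 5% horse blood and incubated at 37 °C for 20 h. MIC was read as the lowest drug concentration with no visible growth.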
Background: In agar dilution, organisms are placed on agar that contains the substance at set levels.

The subject of assay [2] is Streptococcus pneumoniae. Briefly: Antimicrobial activity against Streptococcus pneumoniae 9 expressing mefA after 20 hrs by agar dilution method. The settings on record: Streptococcus pneumoniae, 20 h; read-out: MIC. A digest of the protocol: as §1
Assay [3] has as its system Streptococcus pneumoniae. Briefly: Antimicrobial activity against Streptococcus pneumoniae 10 expressing mefA after 20 hrs by agar dilution method. The settings on record: Streptococcus pneumoniae, 20 h; read-out: MIC. In a few lines: as §1
For assay [4], the system named is Streptococcus pyogenes. Put plainly: Antimicrobial activity against drug-susceptible Streptococcus pyogenes 1 after 20 hrs by agar dilution method. The note with it: Streptococcus pyogenes, 20 h; read-out: MIC. A digest of the protocol:
as §1

Assay [5] relates to Streptococcus pyogenes. Put plainly: Antimicrobial activity against Streptococcus pyogenes 2 constitutively expressing ermB after 20 hrs by agar dilution method. In a few lines: as §1
Assay [6] has as its system Streptococcus pyogenes. Briefly: Antimicrobial activity against Streptococcus pyogenes 3 expressing mefA after 20 hrs by agar dilution method. The settings on record: Streptococcus pyogenes, 20 h; read-out: MIC. In a few lines:
as §1

Assay [7] deals with Moraxella catarrhalis. Briefly: Antimicrobial activity against drug-susceptible Moraxella catarrhalis 1 after 20 hrs by agar dilution method. The settings on record: Moraxella catarrhalis, 20 h; read-out: MIC. In a few lines: as §1
For assay [8], the system named is Moraxella catarrhalis. Put plainly: Antimicrobial activity against drug-susceptible Moraxella catarrhalis 2 after 20 hrs by agar dilution method. The settings on record: Moraxella catarrhalis, 20 h; read-out: MIC. A digest of the protocol: as §1
The test system of assay [9] is Haemophilus influenzae. Put plainly: Antimicrobial activity against drug-susceptible Haemophilus influenzae 1 after 20 hrs by agar dilution method. The settings on record: Haemophilus influenzae, 20 h; read-out: MIC. A digest of the protocol:
as §1

In assay [10] the test system is Haemophilus influenzae. Briefly: Antimicrobial activity against drug-susceptible Haemophilus influenzae 2 after 20 hrs by agar dilution method. The settings on record: Haemophilus influenzae, 20 h; read-out: MIC. A digest of the protocol:
as §1

Assay [11] relates to Haemophilus influenzae. Put plainly: Antimicrobial activity against drug-susceptible Haemophilus influenzae 3 after 20 hrs by agar dilution method. The settings on record: Haemophilus influenzae, 20 h; read-out: MIC. A digest of the protocol:
as §1

The test system of assay [12] is Haemophilus influenzae. Briefly: Antimicrobial activity against drug-susceptible Haemophilus influenzae 4 after 20 hrs by agar dilution method. The note with it: Haemophilus influenzae, 20 h; read-out: MIC. A digest of the protocol: as §1
The test system of assay [13] is Staphylococcus aureus. Put plainly: Antimicrobial activity against drug-susceptible Staphylococcus aureus 209P JC-1 after 20 hrs by agar dilution method. The note with it: Staphylococcus aureus, 209P, 20 h; read-out: MIC. In a few lines:
(§2)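 Agar dilution MIC. S. aureus seed culture was grown in sensitivity test broth. Cell suspension (about 10⁶ CFU/ml) was inoculated onto sensitivity disk agar with 5% horse blood and incubated at 37 °C for 20 h. MIC was the lowest drug concentration that prevented visible growth.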

The test system of assay [14] is Staphylococcus aureus. Briefly: Antimicrobial activity against drug-susceptible Staphylococcus aureus 2 after 20 hrs by agar dilution method. The note with it: Staphylococcus aureus, 20 h; read-out: MIC. In a few lines:
as §2

For assay [15], the system named is Staphylococcus aureus. Put plainly: Antimicrobial activity against drug-susceptible Staphylococcus aureus 3 after 20 hrs by agar dilution method. The note with it: Staphylococcus aureus, 20 h; read-out: MIC. A digest of the protocol: as §2
Assay [16] deals with Staphylococcus aureus. Put plainly: Antimicrobial activity against Staphylococcus aureus 4 constitutively expressing ermA after 20 hrs by agar dilution method. A digest of the protocol:
as §2

The subject of assay [17] is Staphylococcus aureus. Put plainly: Antimicrobial activity against Staphylococcus aureus 5 expressing inducible ermB after 20 hrs by agar dilution method. The note with it: Staphylococcus aureus, 20 h; read-out: MIC. A digest of the protocol:
as §2

The test system of assay [18] is Streptococcus pneumoniae. Briefly: Antimicrobial activity against drug-susceptible Streptococcus pneumoniae DP1 Type1 after 20 hrs by agar dilution method. The settings on record: Streptococcus pneumoniae, 20 h; read-out: MIC. In a few lines:
as §1

Assay [19] has as its system Streptococcus pneumoniae. Put plainly: Antimicrobial activity against drug-susceptible Streptococcus pneumoniae 2 after 20 hrs by agar dilution method. The note with it: Streptococcus pneumoniae, 20 h; read-out: MIC. In a few lines:
as §1

For assay [20], the system named is Streptococcus pneumoniae. Briefly: Antimicrobial activity against Streptococcus pneumoniae 5 constitutively expressing ermB/mefA after 20 hrs by agar dilution method. The note with it: Streptococcus pneumoniae, 20 h; read-out: MIC. In a few lines: as §1
The test system of assay [21] is Streptococcus pneumoniae. Put plainly: Antimicrobial activity against Streptococcus pneumoniae 6 constitutively expressing ermB after 20 hrs by agar dilution method. The settings on record: Streptococcus pneumoniae, 20 h; read-out: MIC. In a few lines:
as §1

For assay [22], the system named is Streptococcus pneumoniae. Put plainly: Antimicrobial activity against Streptococcus pneumoniae 7 expressing inducible ermB after 20 hrs by agar dilution method. The note with it: Streptococcus pneumoniae, 20 h; read-out: MIC. In a few lines: as §1
Assay [23] has as its system Staphylococcus aureus. Briefly: Antimicrobial activity against Staphylococcus aureus 6 expressing inducible ermB after 20 hrs by agar dilution method. In a few lines: as §2

For `CCOC(=O)[C@H]1[C@H](C)O[C@@H](O[C@H]2[C@H](N(C)C)[C@@H](O)[C@H](O[C@H]3[C@@H](CC=O)C[C@@H](C)[C@@H](OC(C)=O)CN(CCCCc4ccccc4)CCCNC(=O)C[C@@H](OC(=O)CC)[C@@H]3OC)O[C@@H]2C)C[C@@]1(C)OC(C)=O`, the MIC with Streptococcus pneumoniae [1] is 32 µg/mL (≈ 31.8 µM); with Streptococcus pneumoniae [2], 0.25 µg/mL (≈ 0.248 µM); with Streptococcus pneumoniae [3] it was 0.25 µg/mL (≈ 0.248 µM); with Streptococcus pyogenes [4] it was 0.13 µg/mL (≈ 0.129 µM); with Streptococcus pyogenes [5], greater than 128 µg/mL; in the assay with Streptococcus pyogenes [6] it was 0.5 µg/mL (≈ 0.497 µM). In addition, the MIC was determined as 0.25 µg/mL (≈ 0.248 µM) in the assay on Moraxella catarrhalis [7]; 0.25 µg/mL (≈ 0.248 µM) with Moraxella catarrhalis [8]; 16 µg/mL (≈ 15.9 µM) in the assay with Haemophilus influenzae [9]; 0.5 µg/mL (≈ 0.497 µM) in the assay on Haemophilus influenzae [10]; 2 µg/mL (≈ 1.99 µM) in the assay on Haemophilus influenzae [11]; 4 µg/mL (≈ 3.98 µM) in the assay with Haemophilus influenzae [12]. Also, the MIC in the assay with Staphylococcus aureus [13] is 0.25 µg/mL (≈ 0.248 µM); in the assay on Staphylococcus aureus [14], 1 µg/mL (≈ 0.994 µM); in the assay with Staphylococcus aureus [15], 0.5 µg/mL (≈ 0.497 µM); in the assay with Staphylococcus aureus [16], greater than 128 µg/mL; with Staphylococcus aureus [17], 0.25 µg/mL (≈ 0.248 µM); in the assay on Streptococcus pneumoniae [18], 0.25 µg/mL (≈ 0.248 µM). Further, the MIC with Streptococcus pneumoniae [19] was 0.5 µg/mL (≈ 0.497 µM); with Streptococcus pneumoniae [20] it was greater than 128 µg/mL; with Streptococcus pneumoniae [21] it was greater than 128 µg/mL; in the assay on Streptococcus pneumoniae [22], 32 µg/mL (≈ 31.8 µM); against Staphylococcus aureus [23] it was 1 µg/mL (≈ 0.994 µM).
For the molecule `CCOC(=O)[C@H]1[C@H](C)O[C@@H](O[C@H]2[C@H](N(C)C)[C@@H](O)[C@H](O[C@H]3[C@@H](CC=O)C[C@@H](C)[C@@H](OC(C)=O)CN(CCCCc4ccccc4)CCN(C)C(=O)C[C@@H](OC(=O)CC)[C@@H]3OC)O[C@@H]2C)C[C@@]1(C)OC(C)=O`, the MIC is greater than 128 µg/mL with Streptococcus pneumoniae [1]; 1 µg/mL (≈ 0.994 µM) in the assay on Streptococcus pneumoniae [2]; 1 µg/mL (≈ 0.994 µM) with Streptococcus pneumoniae [3]; 0.5 µg/mL (≈ 0.497 µM) with Streptococcus pyogenes [4]; greater than 128 µg/mL in the assay on Streptococcus pyogenes [5]; 1 µg/mL (≈ 0.994 µM) in the assay with Streptococcus pyogenes [6]. Further, the MIC is 1 µg/mL (≈ 0.994 µM) with Moraxella catarrhalis [7]; 1 µg/mL (≈ 0.994 µM) in the assay on Moraxella catarrhalis [8]; greater than 128 µg/mL in the assay with Haemophilus influenzae [9]; 4 µg/mL (≈ 3.98 µM) in the assay on Haemophilus influenzae [10]; 16 µg/mL (≈ 15.9 µM) in the assay on Haemophilus influenzae [11]; 16 µg/mL (≈ 15.9 µM) in the assay with Haemophilus influenzae [12]. Also, the MIC in the assay with Staphylococcus aureus [13] is 1 µg/mL (≈ 0.994 µM); in the assay with Staphylococcus aureus [14] it was 2 µg/mL (≈ 1.99 µM); with Staphylococcus aureus [15] it was 1 µg/mL (≈ 0.994 µM); in the assay on Staphylococcus aureus [16], greater than 128 µg/mL; in the assay with Staphylococcus aureus [17], 1 µg/mL (≈ 0.994 µM); in the assay on Streptococcus pneumoniae [18], 0.5 µg/mL (≈ 0.497 µM). Besides, the MIC in the assay on Streptococcus pneumoniae [19] was 1 µg/mL (≈ 0.994 µM); in the assay with Streptococcus pneumoniae [20], greater than 128 µg/mL; in the assay with Streptococcus pneumoniae [21], greater than 128 µg/mL; in the assay on Streptococcus pneumoniae [22] it was greater than 128 µg/mL; against Staphylococcus aureus [23] it was 2 µg/mL (≈ 1.99 µM).
For the molecule `CCOC(=O)[C@H]1[C@H](C)O[C@@H](O[C@H]2[C@H](N(C)C)[C@@H](O)[C@H](O[C@H]3[C@@H](CC=O)C[C@@H](C)[C@@H](OC(C)=O)CN(CCCCc4ccccc4)CCNC(=O)C[C@@H](OC(=O)CC)[C@@H]3OC)O[C@@H]2C)C[C@@]1(C)OC(C)=O`, the MIC in the assay with Streptococcus pneumoniae [1] was greater than 128 µg/mL; in the assay with Streptococcus pneumoniae [2], 1 µg/mL (≈ 1.01 µM); in the assay on Streptococcus pneumoniae [3], 0.5 µg/mL (≈ 0.504 µM); in the assay with Streptococcus pyogenes [4], 0.5 µg/mL (≈ 0.504 µM); in the assay on Streptococcus pyogenes [5], greater than 128 µg/mL; with Streptococcus pyogenes [6], 1 µg/mL (≈ 1.01 µM). Besides, the MIC in the assay on Moraxella catarrhalis [7] was 0.5 µg/mL (≈ 0.504 µM); with Moraxella catarrhalis [8], 1 µg/mL (≈ 1.01 µM); in the assay with Haemophilus influenzae [9], greater than 128 µg/mL; in the assay on Haemophilus influenzae [10] it was 2 µg/mL (≈ 2.02 µM); in the assay with Haemophilus influenzae [11], 8 µg/mL (≈ 8.06 µM); in the assay with Haemophilus influenzae [12], 8 µg/mL (≈ 8.06 µM). The MIC with Staphylococcus aureus [13] is 0.5 µg/mL (≈ 0.504 µM); with Staphylococcus aureus [14], 2 µg/mL (≈ 2.02 µM); in the assay on Staphylococcus aureus [15], 1 µg/mL (≈ 1.01 µM); against Staphylococcus aureus [16] it was greater than 128 µg/mL; in the assay with Staphylococcus aureus [17], 1 µg/mL (≈ 1.01 µM); with Streptococcus pneumoniae [18], 0.5 µg/mL (≈ 0.504 µM). Also, the MIC in the assay on Streptococcus pneumoniae [19] was 0.5 µg/mL (≈ 0.504 µM); in the assay with Streptococcus pneumoniae [20], greater than 128 µg/mL; in the assay on Streptococcus pneumoniae [21] it was greater than 128 µg/mL; in the assay on Streptococcus pneumoniae [22], greater than 128 µg/mL; with Staphylococcus aureus [23], 2 µg/mL (≈ 2.02 µM).
